# In the library only some 4.6% were active in any assay of this set; here they are far more common.
# Arr AP2 block = human beta-arrestin and AP2 interaction inhibition; FITC-arrestin peptide / GST-AP2 beads, flow cytometry; AP2 beta2 appendage carries R879A mutation; inhibition, % at 10 µM; 0.31% of 340,000 active;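 active means inhibition above a set limit, near 3 SD of compounds lacking own fluorescence, cut at about 54% in these data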
#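 system = GST-tagged AP2 beta2-adaptin appendage (R879A) on 4 µm glutathione beads | reagent = FITC-labelled arrestin peptide probe, 50 nM final | schedule = compound with beads 12 min RT, then probe 1 h RT | signal = HyperCyt-sampled flow cytometry, FL1 channel, ex 488/em 535 nm | read-out = percent response from loss of bead-bound FITC fluorescence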
# NALP3 yeast inh = inhibitors of NALP3 inflammasome in yeast. 0.39% of 330,000 active. Yeast reconstituted NLRP3/ASC/caspase-1, beta-gal luminescence, 24 h. inhibition, % at 10 µM;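 active means inhibition of 50% or more; inactive means inhibition below 50%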
# NALP1 yeast inh = inhibitors of NALP1 inflammasome in yeast. S. cerevisiae NALP1/ASC/caspase-1 growth, X-gal OD620, 72 h. inhibition, % at 10 µM. 0.61% of 280,000 active; in the data active means inhibition mostly above about 24%, no sharp cut-off; inactive means mostly below about 32%
# ALR inh = human ALR oxidase inhibition via reduced H2O2 | purified ALR, DTT oxidation, H2O2 HRP-luminol luminescence | 3.8% of 290,000 active | P55789 | inhibition, % (concentration not given with the values) | AID 485317;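 active means mean replicate inhibition above about 79%, with every replicate also reaching it, limit read from the data; inconclusive means only one of the two criteria met; inactive means mean below limit and not every replicate reaching it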
# Target sequence (P55789 whole entry, looked up): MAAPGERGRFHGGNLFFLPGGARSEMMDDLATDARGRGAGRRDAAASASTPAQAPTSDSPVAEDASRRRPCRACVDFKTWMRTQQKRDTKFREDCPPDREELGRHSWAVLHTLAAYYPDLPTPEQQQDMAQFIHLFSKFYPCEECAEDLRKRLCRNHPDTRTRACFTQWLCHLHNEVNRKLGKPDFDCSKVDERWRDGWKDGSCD
# DSG3 Ab inh = human desmoglein-3 autoantibody binding inhibition; P32926; DSG3-coupled beads, scFv-anti-DSG3-GFP binding, flow cytometry; hits give low values; binding (percent of control), % at 10 µM; 0.48% of 310,000 active;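 active means binding more than 3 SD below its plate's average and above zero; inconclusive means below that plate limit but binding exactly zero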;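 further: hits lower antibody fragment binding to DSG3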
# PolyA inh = inhibitors of polyadenylation in S. cerevisiae; S. cerevisiae SKY197-pL101 polyadenylation reporter, beta-gal luminescence; efflux-impaired pdr1/pdr3 knockout yeast; score 100 = 6 SD above DMSO; activity score, % at 12 µM; 0.02% of 300,000 active; AID 1875;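 active means lowest replicate activity score at least 50, where 100 means six control SD above control mean; inconclusive means lowest score under 50 but half or more replicates reach 50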;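 further: yeast exposed to compound for 9 h at 30 °C; higher score means more reporter readthrough which indicates perturbed polyadenylation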
# Hits are given with their value; 0 = inactive; ? = inconclusive; - = no result given.
SMILES,Arr AP2 block,NALP3 yeast inh,NALP1 yeast inh,ALR inh,DSG3 Ab inh,PolyA inh
O=S(=O)(N/N=C\c1ccc2c(c1)OCO2)c1ccc(F)cc1,0,0,0,86.4,0,0
Cc1ccccc1NC(=O)CSc1nc2ccccc2c(=O)n1C,0,0,0,0,0,0
O=C(CCN1C(=O)C2C3C=CC(C4CC34)C2C1=O)Nc1ccc(Cl)cc1O (stereo not given),0,0,0,0,0,0
O=C(CN1CCOc2ccccc21)NCc1ccco1,0,0,0,0,0,0
COc1ccc(OCc2nnc(SCC(=O)Nc3cccc(C(C)=O)c3)o2)cc1,0,0,-,99,0,-
CCC(C)c1c(O)nc(SCC(=O)c2ccccc2)[nH]c1=O (stereo not given),0,0,0,99,0,0
Cc1ccc(-c2csc(NC(=O)c3cccc([N+](=O)[O-])c3)n2)cc1,0,0,0,0,0,0
COc1ccc(/C=N\NC(=O)C2COc3ccccc3O2)cc1O (stereo not given),0,0,0,98.6,0,0
O=C(Nc1ccccc1N1CCCC1)c1cccc(F)c1,0,0,0,98.5,0,0
C[C@H](CO)N1C[C@H](C)[C@@H](CN(C)C(=O)Nc2ccc3c(c2)OCO3)Oc2c(NC(=O)Nc3ccc(C(F)(F)F)cc3)cccc2C1=O,-,0,-,0,0,-
COc1ccc(N(CC(=O)N2CCN(c3cccc(Cl)c3)CC2)S(=O)(=O)c2c(C)noc2C)cc1,0,0,0,0,0,0
CN(Cc1c(C(=O)N/N=C/c2ccc(O)cc2)nnn1-c1nonc1N)c1ccccc1,0,0,0,100,0,0
COc1ccc(-c2ccc(=O)n(Cc3ccccc3)n2)cc1,0,0,0,0,0,0
Cc1ccc2nc(-c3ccc(NC(=O)CSCC(=O)O)cc3)sc2c1,0,0,0,-,0,0
CCOc1ccccc1NC(=O)/C=C/C(N)=O,0,0,54,0,0,0
Cc1occc1C(=O)Nc1ccc2c(c1)CCC2,0,0,-,96,0,0
CC(=O)N(C)c1ccc(NC(=O)N2CCOCC2)cc1,0,0,0,0,0,0
CCC(C)c1ccccc1NC(=O)CN1CCN(C/C=C/c2ccccc2)CC1 (stereo not given),0,0,53,0,0,0
O=C(COC(=O)c1ccccc1Br)NCCC1=CCCCC1,0,0,38,0,0,0
CCC(c1nnnn1Cc1ccc(OC)cc1)N1CCN(c2ccc(OC)cc2)CC1 (stereo not given),0,0,0,0,0,0
Cc1cc(O)c(Sc2ncn[nH]2)cc1NS(=O)(=O)c1ccc(Cl)cc1,0,0,-,93,0,-
Cc1ccc(-n2nc3c(=O)n(C(C)C(=O)NCCC4=CCCCC4)nc(C)c3c2C)cc1 (stereo not given),0,0,0,-,0,0
Cc1cc(C(=O)CCC(=O)N(C)CC2COc3ccccc3O2)c(C)s1 (stereo not given),-,-,-,-,0,-
NNC(=O)c1cc2sccc2s1,0,0,0,98,-,0
CCOC(=S)SCC(=O)Nc1nc(-c2ccc(Br)cc2)cs1,0,0,0,99,0,0
SMILES,Arr AP2 block,NALP3 yeast inh,NALP1 yeast inh,ALR inh,DSG3 Ab inh,PolyA inh
O=C1CN(c2ccccc2)C(=S)N1C(=O)c1ccccc1,0,0,0,97.6,0,0
Cc1ccc2cccc(CC(=O)NN)c2c1,-,-,-,-,0,-
Cc1ccc(NC(=O)C2CCN(S(=O)(=O)c3cccc4cccnc34)CC2)nc1,0,0,0,95.5,0,0
CCCc1cc(=O)oc2cc(OCC(=O)N3CCN(C(=O)C4COc5ccccc5O4)CC3)ccc12 (stereo not given),0,0,0,0,0,0
CCOC(=O)CSC1=C(C#N)C(=O)NC(c2ccc(OC)cc2)S1 (stereo not given),0,0,0,98,-,0
O=C(Nc1ccc2c(c1)CCC2)c1ccccc1,0,0,0,93,0,0
CC(C)c1ccc(NC2CCCN(C(=O)CCN3Cc4ccccc4C3=O)C2)cc1 (stereo not given),0,0,0,98.5,0,0
O=c1cc(-c2ccc(O)cc2)oc2c1ccc1ccccc12,0,0,-,0,0,-
COc1ccc(NC2CCCN(C(=O)CCc3ccncc3)C2)cc1OC (stereo not given),0,0,0,95.0,-,0
S=C(c1ccc(-c2cccc(Cl)c2)o1)N1CCCCC1,0,0,38.1,0,-,0
CCn1c(CC(=O)Nc2ccc(F)cc2)nnc1SCC(=O)NC1=NCCS1,0,0,0,-,-62.5,0
O=C(COc1ccc(C(=O)NCC2CCCO2)cc1)Nc1cccc(C(F)(F)F)c1 (stereo not given),0,0,-,0,0,0
Cc1nn(Cc2ccc(F)cc2)c2sc(C(=O)Nc3ccccc3N3CCOCC3)cc12,0,0,0,0,86,0
NS(=O)(=O)c1ccc(N/N=C/C=C/c2ccccc2[N+](=O)[O-])cc1,0,0,0,0,0,0
O=[N+]([O-])c1ccc(-[n+]2ccc3ccccc3c2)c([N+](=O)[O-])c1,0,0,-,-,0,0
Cc1cccc(C(=O)N2CCCC(N3CCN(c4ccc(F)cc4)CC3)C2)n1 (stereo not given),0,0,0,99,0,0
CN(C)c1ccc(C(c2nnnn2C(C)(C)C)N2CCN(C(=O)c3ccco3)CC2)cc1 (stereo not given),0,0,0,90,0,0
COc1cccc(C(=O)Nc2cccc(-c3ccc(N4CCOCC4)nn3)c2)c1OC,0,0,-,0,0,0
Cc1nnc(SCC(=O)NC(C)(C)C)n1NCc1ccc(N(C)C)cc1,0,0,0,81,0,0
Cc1ccc(C)n1Cc1ccc(C(=O)O)cc1,0,0,0,-,67.8,-
O=C1COc2ccc(C(=O)COC(=O)c3ccc([N+](=O)[O-])cc3Cl)cc2N1,0,0,-,-,0,-
COc1cc(/C=N/N2C(C)CCCC2C)cc(OC)c1O (stereo not given),0,0,0,100,0,0
CCC(C)c1ccc(NC(=O)c2c([N+](=O)[O-])cnn2CC)cc1 (stereo not given),0,0,0,0,0,0
CCN(CC)S(=O)(=O)c1ccc(C(=O)Nc2nnc(COC)o2)cc1,0,0,0,0,0,0
CC1CN(C(=O)c2ccccc2Nc2ccc(SC(F)F)cc2)CC(C)O1 (stereo not given),0,0,0,99,0,0
CC(=O)Oc1ccc2c(=O)c(Oc3ccccc3)coc2c1OC(C)=O,0,0,0,99,0,0
COc1ccc(-c2ccc(NS(=O)(=O)c3cc([N+](=O)[O-])ccc3C)cc2)nn1,0,0,0,0,-,0
COc1cc(/C=N/NC(=O)CSc2ccccn2)ccc1O,0,0,0,98,0,0
CCC(C(=O)O)n1c2ccccc2c2cn[nH]c(=O)c21 (stereo not given),0,0,0,-,0,0

# Bioassay records (PubChem)
